The source made the active and inactive calls. The rule behind the calls is not given here.
How the values were obtained:
[1] = molecular target: SRSF protein kinase 1 (Homo sapiens) (UniProt Q96SB4); test: Inhibition of human SRPK1 assessed as residual activity at 1 uM relative to control
[2] = molecular target: cGMP-dependent protein kinase 1 (Homo sapiens) (UniProt Q13976); test: Inhibition of human PKG1beta assessed as residual activity at 1 uM relative to control
[3] = molecular target: Cyclin-dependent kinase 5/CDK5 activator 1 (Homo sapiens) (UniProt Q00535+Q15078); test: Inhibition of CDK5/p35NCK (unknown origin) assessed as residual activity at 1 uM relative to control; assay type: protein-complex assay
[4] = molecular target: Casein kinase II (Homo sapiens) (UniProt P67870+P68400+P19784); test: Inhibition of CK2 in human HEK293 cells assessed as reduction of Akt phosphorylation at S473 at 0.25 to 8 uM after 2 hrs by Western blot analysis; assay type: cell-based
Procedure, shortened: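 Cells were lysed in urea lysis buffer (6 M urea, NaF, Na3VO4, protease inhibitors). 20–40 µg protein was run on 10% SDS-PAGE and detected by ECL. Primary antibodies (pAkt S473, PARP, β-actin loading control) were used at 1:1000 overnight at 4 °C. DMSO was the vehicle control. For the pAkt blots, cells were treated for 2 h with Ly294002 as positive control.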

[5] = Antiproliferative activity against human OVCAR4 cells after 3 days by sulforhodamine B assay; assay type: functional; settings: OVCAR-4, 72 h
Procedure, shortened: (§1)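 Tested in the NCI 60 cell line panel. GI50 is the concentration giving 50% inhibition of cell growth, and values are the mean of two series of tests.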

[6] = molecular target: Epidermal growth factor receptor (Homo sapiens) (UniProt P00533); test: Inhibition of EGF-R (unknown origin) assessed as residual activity at 1 uM relative to control
[7] = molecular target: Ribosomal protein S6 kinase beta-1 (Homo sapiens) (UniProt P23443); test: Inhibition of human p70S6K assessed as residual activity at 1 uM relative to control
[8] = molecular target: NUAK family SNF1-like kinase 1 (Homo sapiens) (UniProt O60285); test: Inhibition of human ARK5 assessed as residual activity at 1 uM relative to control
[9] = molecular target: Serine/threonine-protein kinase Chk2 (Homo sapiens) (UniProt O96017); test: Inhibition of CHK2 (unknown origin) assessed as residual activity at 10 uM relative to control
[10] = Antiproliferative activity against human RXF393 cells after 3 days by sulforhodamine B assay; assay type: functional; settings: RXF 393, 72 h; procedure, shortened: as §1
[11] = molecular target: Tyrosine-protein kinase ABL1 (Homo sapiens) (UniProt P00519); test: Inhibition of ABL1 (unknown origin) assessed as residual activity at 1 uM relative to control
[12] = molecular target: Activated CDC42 kinase 1 (Homo sapiens) (UniProt Q07912); test: Inhibition of human ACK1 assessed as residual activity at 1 uM relative to control
[13] = test system: SK-MEL-28; test: Antiproliferative activity against human SK-MEL-28 cells after 3 days by sulforhodamine B assay; assay type: functional; settings: SK-MEL-28, 72 h; procedure, shortened: as §1
[14] = molecular target: Mitogen-activated protein kinase 12 (Homo sapiens) (UniProt P53778); test: Inhibition of human SAPK3 assessed as residual activity at 1 uM relative to control
[15] = Antiproliferative activity against human EKVX cells after 3 days by sulforhodamine B assay; assay type: functional; settings: 72 h; procedure, shortened: as §1
[16] = molecular target: Platelet-derived growth factor receptor alpha (Homo sapiens) (UniProt P16234); test: Inhibition of PDGFR-alpha (unknown origin) assessed as residual activity at 1 uM relative to control
[17] = molecular target: Angiopoietin-1 receptor (Homo sapiens) (UniProt Q02763); test: Inhibition of human Tie2 assessed as residual activity at 1 uM relative to control
[18] = molecular target: Glycogen synthase kinase-3 beta (Homo sapiens) (UniProt P49841); test: Inhibition of GSK3-beta (unknown origin) assessed as residual activity at 10 uM relative to control
[19] = molecular target: Receptor tyrosine-protein kinase erbB-2 (Homo sapiens) (UniProt P04626); test: Inhibition of ERBB2 (unknown origin) assessed as residual activity at 1 uM relative to control
[20] = molecular target: Fibroblast growth factor receptor 3 (Homo sapiens) (UniProt P22607); test: Inhibition of human FGFR3 assessed as residual activity at 1 uM relative to control
[21] = molecular target: Glycogen synthase kinase-3 alpha (Homo sapiens) (UniProt P49840); test: Inhibition of human GSK3alpha assessed as residual activity at 1 uM relative to control
[22] = molecular target: Testis-specific serine/threonine-protein kinase 1 (Homo sapiens) (UniProt Q9BXA7); test: Inhibition of human TSSK1 assessed as residual activity at 1 uM relative to control
[23] = test system: CCRF-CEM; test: Antiproliferative activity against human CCRF-CEM cells after 3 days by sulforhodamine B assay; assay type: functional; settings: 72 h; procedure, shortened: as §1
[24] = Antiproliferative activity against human UACC257 cells after 3 days by sulforhodamine B assay; assay type: functional; settings: UACC-257, 72 h
[25] = molecular target: Ephrin type-A receptor 7 (Homo sapiens) (UniProt Q15375); test: Inhibition of human EphA7 assessed as residual activity at 1 uM relative to control
[26] = test system: MCF7; test: Induction of late stage apoptosis in human MCF7 cells expressing CK2 at 0.25 to 4 uM after 24 hrs using propidium iodide/annexin V staining by FACS analysis; assay type: functional, cell-based
Procedure, shortened: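 MCF7 cells were then treated for 24 h, stained with FITC-annexin V in HEPES pH 7.4 binding buffer with 1.8 mM CaCl2 (15 min, dark, room temperature), then with PI (10 min), and analysed by FACS.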

Chain of Testis-specific serine/threonine-protein kinase 1 (Homo sapiens) (Q9BXA7 whole entry): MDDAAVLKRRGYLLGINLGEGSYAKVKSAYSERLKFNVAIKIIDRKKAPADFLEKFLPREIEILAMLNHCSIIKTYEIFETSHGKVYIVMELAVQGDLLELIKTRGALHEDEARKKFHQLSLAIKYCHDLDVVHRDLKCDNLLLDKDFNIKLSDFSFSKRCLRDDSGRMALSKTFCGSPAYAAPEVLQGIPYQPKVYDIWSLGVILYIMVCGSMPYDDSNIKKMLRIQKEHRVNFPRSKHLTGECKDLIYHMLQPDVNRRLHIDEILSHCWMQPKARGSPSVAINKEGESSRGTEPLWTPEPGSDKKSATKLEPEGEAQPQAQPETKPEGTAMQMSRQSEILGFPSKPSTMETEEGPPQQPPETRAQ
Chain of Serine/threonine-protein kinase Chk2 (Homo sapiens) (O96017 whole entry): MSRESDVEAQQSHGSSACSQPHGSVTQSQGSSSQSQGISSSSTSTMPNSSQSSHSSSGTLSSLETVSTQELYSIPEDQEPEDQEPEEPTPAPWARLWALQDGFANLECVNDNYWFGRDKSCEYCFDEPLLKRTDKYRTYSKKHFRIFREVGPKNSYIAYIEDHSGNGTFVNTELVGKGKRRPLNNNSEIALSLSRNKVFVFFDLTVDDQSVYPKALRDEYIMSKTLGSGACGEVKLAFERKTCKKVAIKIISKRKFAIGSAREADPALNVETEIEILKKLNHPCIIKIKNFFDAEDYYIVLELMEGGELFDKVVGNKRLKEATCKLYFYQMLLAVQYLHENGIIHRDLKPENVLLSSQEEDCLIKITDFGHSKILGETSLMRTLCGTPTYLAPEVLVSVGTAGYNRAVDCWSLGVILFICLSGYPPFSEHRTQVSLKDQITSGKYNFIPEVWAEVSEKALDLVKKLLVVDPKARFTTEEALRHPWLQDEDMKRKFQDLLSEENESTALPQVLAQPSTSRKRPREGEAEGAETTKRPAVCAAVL
Chain of Receptor tyrosine-protein kinase erbB-2 (Homo sapiens) (P04626 whole entry): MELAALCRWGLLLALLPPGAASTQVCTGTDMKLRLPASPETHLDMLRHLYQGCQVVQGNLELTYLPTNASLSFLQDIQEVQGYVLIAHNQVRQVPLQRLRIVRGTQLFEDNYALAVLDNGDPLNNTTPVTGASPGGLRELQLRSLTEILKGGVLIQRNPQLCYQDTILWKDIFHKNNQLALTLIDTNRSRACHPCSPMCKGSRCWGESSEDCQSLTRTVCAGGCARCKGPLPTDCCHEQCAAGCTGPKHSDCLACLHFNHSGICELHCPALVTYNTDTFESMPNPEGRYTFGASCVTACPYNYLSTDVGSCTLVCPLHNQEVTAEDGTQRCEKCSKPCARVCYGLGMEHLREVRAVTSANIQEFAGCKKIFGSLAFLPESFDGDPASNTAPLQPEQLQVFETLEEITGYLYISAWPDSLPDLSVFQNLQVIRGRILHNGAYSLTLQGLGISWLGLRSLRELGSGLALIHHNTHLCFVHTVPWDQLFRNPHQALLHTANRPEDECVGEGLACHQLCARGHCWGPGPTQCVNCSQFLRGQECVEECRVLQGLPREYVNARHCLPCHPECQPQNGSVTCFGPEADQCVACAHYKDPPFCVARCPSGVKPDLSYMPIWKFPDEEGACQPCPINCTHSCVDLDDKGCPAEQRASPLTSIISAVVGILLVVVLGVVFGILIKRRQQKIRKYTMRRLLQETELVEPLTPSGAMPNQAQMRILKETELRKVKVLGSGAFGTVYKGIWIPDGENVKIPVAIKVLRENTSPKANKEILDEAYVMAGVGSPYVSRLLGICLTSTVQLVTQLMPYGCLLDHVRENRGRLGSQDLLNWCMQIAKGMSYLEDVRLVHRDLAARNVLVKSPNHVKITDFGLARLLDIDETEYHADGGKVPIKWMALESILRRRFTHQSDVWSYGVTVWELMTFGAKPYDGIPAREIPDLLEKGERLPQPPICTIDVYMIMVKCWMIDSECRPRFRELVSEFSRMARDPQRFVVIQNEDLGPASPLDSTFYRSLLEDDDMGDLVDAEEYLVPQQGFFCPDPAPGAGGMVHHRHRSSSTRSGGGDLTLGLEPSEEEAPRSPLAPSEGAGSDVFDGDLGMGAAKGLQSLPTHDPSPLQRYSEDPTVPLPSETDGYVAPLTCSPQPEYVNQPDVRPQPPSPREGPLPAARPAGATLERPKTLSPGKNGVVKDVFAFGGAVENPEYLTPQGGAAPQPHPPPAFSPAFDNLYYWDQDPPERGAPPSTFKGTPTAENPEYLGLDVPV
Chain of Cyclin-dependent kinase 5/CDK5 activator 1 (Homo sapiens) (Q00535 whole entry): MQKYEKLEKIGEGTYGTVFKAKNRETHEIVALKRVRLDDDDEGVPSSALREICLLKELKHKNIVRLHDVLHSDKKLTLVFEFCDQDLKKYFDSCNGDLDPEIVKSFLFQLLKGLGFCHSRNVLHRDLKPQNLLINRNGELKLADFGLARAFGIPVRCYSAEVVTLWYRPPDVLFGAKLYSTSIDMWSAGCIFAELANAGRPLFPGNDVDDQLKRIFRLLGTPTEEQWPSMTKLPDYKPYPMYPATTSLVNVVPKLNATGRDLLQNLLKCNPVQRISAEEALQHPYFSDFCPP
Chain of Cyclin-dependent kinase 5/CDK5 activator 1 (Homo sapiens) (Q15078 99-307 partner limits assumed): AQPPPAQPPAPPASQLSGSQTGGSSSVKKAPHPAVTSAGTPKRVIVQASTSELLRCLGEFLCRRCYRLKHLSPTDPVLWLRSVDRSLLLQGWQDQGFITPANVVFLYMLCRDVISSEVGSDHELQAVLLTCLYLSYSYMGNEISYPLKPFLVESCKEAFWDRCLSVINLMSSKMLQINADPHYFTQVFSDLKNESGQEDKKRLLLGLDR
Chain of Glycogen synthase kinase-3 beta (Homo sapiens) (P49841 whole entry, looked up): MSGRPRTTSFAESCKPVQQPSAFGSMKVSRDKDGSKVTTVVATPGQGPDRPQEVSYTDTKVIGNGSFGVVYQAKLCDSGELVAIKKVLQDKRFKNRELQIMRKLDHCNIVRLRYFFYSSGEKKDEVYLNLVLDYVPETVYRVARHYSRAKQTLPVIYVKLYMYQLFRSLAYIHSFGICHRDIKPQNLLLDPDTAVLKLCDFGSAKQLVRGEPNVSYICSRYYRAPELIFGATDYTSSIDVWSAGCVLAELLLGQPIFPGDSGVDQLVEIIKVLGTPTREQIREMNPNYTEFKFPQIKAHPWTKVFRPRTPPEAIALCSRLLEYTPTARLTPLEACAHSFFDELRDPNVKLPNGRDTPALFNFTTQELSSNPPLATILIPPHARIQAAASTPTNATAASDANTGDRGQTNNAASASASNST
Chain of Glycogen synthase kinase-3 alpha (Homo sapiens) (P49840 2-483 limits assumed): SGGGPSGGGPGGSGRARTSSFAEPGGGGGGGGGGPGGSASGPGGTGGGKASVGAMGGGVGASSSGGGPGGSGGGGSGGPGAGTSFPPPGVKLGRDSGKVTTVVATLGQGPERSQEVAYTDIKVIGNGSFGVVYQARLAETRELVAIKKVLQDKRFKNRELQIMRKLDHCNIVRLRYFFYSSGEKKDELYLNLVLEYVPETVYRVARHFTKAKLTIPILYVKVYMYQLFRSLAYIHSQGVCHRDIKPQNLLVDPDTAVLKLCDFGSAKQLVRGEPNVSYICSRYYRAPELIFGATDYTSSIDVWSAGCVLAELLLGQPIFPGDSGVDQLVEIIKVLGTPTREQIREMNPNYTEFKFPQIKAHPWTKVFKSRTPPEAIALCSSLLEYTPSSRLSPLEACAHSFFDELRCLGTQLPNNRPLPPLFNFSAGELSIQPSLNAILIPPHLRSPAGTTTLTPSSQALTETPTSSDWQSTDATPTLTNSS
Chain of Ribosomal protein S6 kinase beta-1 (Homo sapiens) (P23443 whole entry, looked up): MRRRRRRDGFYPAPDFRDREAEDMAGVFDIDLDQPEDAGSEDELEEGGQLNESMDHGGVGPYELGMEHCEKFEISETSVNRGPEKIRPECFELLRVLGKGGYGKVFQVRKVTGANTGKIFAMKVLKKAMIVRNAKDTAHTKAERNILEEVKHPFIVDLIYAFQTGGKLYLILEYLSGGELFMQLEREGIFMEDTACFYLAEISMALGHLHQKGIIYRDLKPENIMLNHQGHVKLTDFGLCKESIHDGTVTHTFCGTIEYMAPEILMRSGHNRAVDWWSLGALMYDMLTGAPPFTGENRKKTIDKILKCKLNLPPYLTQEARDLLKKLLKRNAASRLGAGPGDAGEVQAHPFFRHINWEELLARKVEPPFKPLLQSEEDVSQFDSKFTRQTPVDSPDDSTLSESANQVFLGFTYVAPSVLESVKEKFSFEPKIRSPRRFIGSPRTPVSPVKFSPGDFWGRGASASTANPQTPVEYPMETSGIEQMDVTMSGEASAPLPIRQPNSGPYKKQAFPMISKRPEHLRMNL
Chain of NUAK family SNF1-like kinase 1 (Homo sapiens) (O60285 whole entry): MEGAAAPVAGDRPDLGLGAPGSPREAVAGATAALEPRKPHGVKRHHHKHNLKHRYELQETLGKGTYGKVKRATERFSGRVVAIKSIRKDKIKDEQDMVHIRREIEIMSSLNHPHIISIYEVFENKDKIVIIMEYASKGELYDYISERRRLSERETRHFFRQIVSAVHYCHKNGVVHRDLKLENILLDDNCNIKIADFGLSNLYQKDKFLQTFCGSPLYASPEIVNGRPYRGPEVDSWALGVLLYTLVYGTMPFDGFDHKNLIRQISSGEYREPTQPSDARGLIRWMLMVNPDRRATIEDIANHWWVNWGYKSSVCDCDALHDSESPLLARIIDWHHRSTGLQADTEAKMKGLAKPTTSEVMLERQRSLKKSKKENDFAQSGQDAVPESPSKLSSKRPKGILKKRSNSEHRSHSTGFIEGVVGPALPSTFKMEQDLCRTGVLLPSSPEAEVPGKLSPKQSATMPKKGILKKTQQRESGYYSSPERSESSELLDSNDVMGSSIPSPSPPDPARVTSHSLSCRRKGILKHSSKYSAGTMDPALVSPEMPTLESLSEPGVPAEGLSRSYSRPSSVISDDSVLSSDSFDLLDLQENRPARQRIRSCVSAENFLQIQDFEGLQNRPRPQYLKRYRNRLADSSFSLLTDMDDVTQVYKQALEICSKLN

SMILES: O=C1Nc2ncccc2/C1=C1/Nc2ncccc2C1=O
- Activity [1]: 92%
- Activity [2]: 90%
- Activity [3]: 106%
- inhibition [4]: Active
- GI50 [5]: 1090 nM
- Activity [6]: 89%
- Activity [7]: 133%
- Activity [8]: 81%
- Activity [9]: 84%
- GI50 [10]: 2190 nM
- Activity [11]: 96%
- Activity [12]: 97%
- GI50 [13]: 2830 nM
- Activity [14]: 101%
- GI50 [15]: 1270 nM
- Activity [16]: 94%
- Activity [17]: 117%
- Activity [18]: 92%
- Activity [19]: 99%
- Activity [20]: 126%
- Activity [21]: 68%
- Activity [22]: 85%
- GI50 [23]: 2740 nM
- GI50 [24]: 214 nM
- Activity [25]: 105%
- Activity [26]: Active

From ChEMBL document CHEMBL3098105, “7,7'-Diazaindirubin--a small molecule inhibitor of casein kinase 2 in vitro and in cells” (Bioorg Med Chem, 2014)
